{"source": "ChEMBL document CHEMBL3259660", "about": "“Haloemodin as novel antibacterial agent inhibiting DNA gyrase and bacterial topoisomerase I” (J Med Chem, 2014)", "key": {"Streptococcus pneumoniae [1]": {"test_system": "Streptococcus pneumoniae", "assay": "Antibacterial activity against Streptococcus pneumoniae ATCC 49619 assessed as growth inhibition by agar dilution assay", "format": "functional", "outline": "(§1)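 Agar dilution MIC per CLSI (aerobic and anaerobic methods); compounds dissolved in DMSO, reference antibiotics in sterile water. MIC taken as lowest concentration with no visible growth; determined at least twice on separate days, higher value reported. Clinical isolate ranges summarized as MIC50/MIC90.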"}, "Streptococcus pneumoniae [2]": {"test_system": "Streptococcus pneumoniae", "assay": "Antibacterial activity against Streptococcus pneumoniae assessed as growth inhibition by agar dilution assay", "format": "functional", "outline": "as §1"}, "Staphylococcus aureus [3]": {"test_system": "Staphylococcus aureus", "assay": "In vivo antibacterial activity against Staphylococcus aureus in New zealand rabbit keratitis model assessed as suppression of conjuctival congestion, conjuctival chemosis, infiltration, operative ulcer area and depth at 3 mg/ml administered topically every 4 hrs for four doses every day for 10 days starting 24 hrs post-infection by slit lamp biomicroscopy", "format": "functional, organism-based", "outline": "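NZW rabbits (2.0−3.0 kg), anesthetized with iv sodium pentobarbital 30 mg/kg, given intracorneal S. aureus (about 7.5 × 10^6 CFU) from an overnight LB culture. Starting 24 h post-infection, 30 μL drops applied topically per eye every 4 h, four doses daily (8 a.m.–8 p.m.), for 10 days, masked. Test compound in PEG–water (1:1). Slit-lamp biomicroscopy before and after.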"}, "Escherichia coli": {"test_system": "Escherichia coli", "assay": "Antibacterial activity against Escherichia coli ATCC 25922 assessed as growth inhibition by agar dilution assay", "format": "functional", "outline": "as §1"}, "Pseudomonas aeruginosa [4]": {"test_system": "Pseudomonas aeruginosa", "assay": "Antibacterial activity against Pseudomonas aeruginosa assessed as growth inhibition by agar dilution assay", "format": "functional", "outline": "(§2)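 CLSI agar dilution MIC against aerobic and anaerobic strains. Test compounds were dissolved in DMSO and reference antibiotics in sterile water. MIC was taken as the lowest concentration showing no bacterial growth. Each MIC was determined at least twice on separate days, and the higher value was reported. E. coli PQ 37 was cultured in LA medium.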"}, "Pseudomonas aeruginosa [5]": {"test_system": "Pseudomonas aeruginosa", "assay": "Antibacterial activity against Pseudomonas aeruginosa ATCC 27853 assessed as growth inhibition by agar dilution assay", "format": "functional", "outline": "as §1"}, "Bacillus cereus": {"test_system": "Bacillus cereus", "assay": "Antibacterial activity against Bacillus cereus ATCC 10231 assessed as growth inhibition by agar dilution assay", "format": "functional"}, "[6]": {"test_system": "Brevibacillus laterosporus", "assay": "Antibacterial activity against Brevibacillus laterosporus ATCC 64 assessed as growth inhibition by agar dilution assay", "format": "functional"}, "[7]": {"assay": "Cytotoxicity against CHL cells assessed as cell viability after 24 hrs by MTT assay", "format": "cell-based, Cricetulus griseus", "conditions": "chinese hamster", "outline": "(§3)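 CHL fibroblasts seeded at about 5 × 10^4 cells/mL, incubated overnight at 37 °C, 5% CO2, then exposed to compound at different concentrations for 24 h. Viability read by MTT, absorbance at 570 nm, relative to cells in medium alone (100%). Triplicate.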"}, "Staphylococcus aureus [8]": {"test_system": "Staphylococcus aureus", "assay": "microbe, parasite or virus in culture", "format": "functional", "conditions": "ATCC 6538"}, "[9]": {"assay": "Cytotoxicity against CHL cells assessed as cell viability at 0.256 mg/ml after 24 hrs by MTT assay", "format": "cell-based, Cricetulus griseus", "conditions": "chinese hamster, read-out: Activity", "outline": "as §3"}, "Staphylococcus aureus [10]": {"test_system": "Staphylococcus aureus", "assay": "Antibacterial activity against Staphylococcus aureus ATCC 29213 assessed as growth inhibition by agar dilution assay", "format": "functional", "outline": "as §1"}, "Bacteroides fragilis [11]": {"test_system": "Bacteroides fragilis", "assay": "Antibacterial activity against Bacteroides fragilis ATCC 25285 assessed as growth inhibition by agar dilution assay", "format": "functional", "outline": "as §1"}, "Bacteroides fragilis [12]": {"test_system": "Bacteroides fragilis", "assay": "Antibacterial activity against Bacteroides fragilis assessed as growth inhibition by agar dilution assay", "format": "functional", "outline": "as §1"}, "[13]": {"test_system": "Staphylococcus epidermidis", "assay": "Antibacterial activity against methicillin-resistant Staphylococcus epidermidis assessed as growth inhibition by agar dilution assay", "format": "functional", "outline": "as §2"}, "[14]": {"test_system": "Staphylococcus epidermidis", "assay": "Antibacterial activity against methicillin-sensitive Staphylococcus epidermidis assessed as growth inhibition by agar dilution assay", "format": "functional", "outline": "as §1"}, "Staphylococcus aureus [15]": {"test_system": "Staphylococcus aureus", "assay": "Antibacterial activity against methicillin-resistant Staphylococcus aureus assessed as growth inhibition by agar dilution assay", "format": "functional", "outline": "as §2"}, "Staphylococcus aureus [16]": {"test_system": "Staphylococcus aureus", "assay": "Antibacterial activity against methicillin-sensitive Staphylococcus aureus assessed as growth inhibition by agar dilution assay", "format": "functional", "outline": "as §1"}}, "note": "Active and inactive are the calls of the source. The rule behind the calls is not given here."}
{"smiles": "CC1(C)S[C@@H]2[C@H](NC(=O)Cc3ccccc3)C(=O)N2[C@H]1C(=O)[O-].[Na+]", "note": "[PENICILLIN G SODIUM]", "values": [{"measurement": "MIC", "setting": "Streptococcus pneumoniae [1]", "result": 0.25, "unit": "µg/mL"}, {"measurement": "MIC", "setting": "Streptococcus pneumoniae [2]", "result": 8, "unit": "µg/mL"}]}
{"smiles": "CC1COc2c(N3CCN(C)CC3)c(F)cc3c(=O)c(C(=O)O)cn1c23", "note": "(stereo not drawn)", "values": [{"measurement": "inhibition", "setting": "Staphylococcus aureus [3]", "result": "Active"}]}
{"smiles": "CCN1CCN(C(=O)N[C@@H](C(=O)N[C@@H]2C(=O)N3[C@@H]2SC(C)(C)[C@@H]3C(=O)[O-])c2ccccc2)C(=O)C1=O.[Na+]", "note": "[PIPERACILLIN SODIUM]", "values": [{"measurement": "MIC", "setting": "Escherichia coli", "result": 4, "unit": "µg/mL"}, {"measurement": "MIC", "setting": "Pseudomonas aeruginosa [4]", "result": 2, "unit": "µg/mL"}, {"measurement": "MIC", "setting": "Pseudomonas aeruginosa [5]", "result": 4, "unit": "µg/mL"}]}
{"smiles": "Cc1cc(O)c2c(c1)C(=O)c1c(Br)c(O)c(Br)c(O)c1C2=O", "values": [{"measurement": "MIC", "setting": "Bacillus cereus", "result": 8, "unit": "µg/mL"}, {"measurement": "MIC", "setting": "[6]", "result": 8, "unit": "µg/mL"}, {"measurement": "MIC", "setting": "Escherichia coli", "result": "> 256", "unit": "µg/mL"}, {"measurement": "IC90 at 24 h", "setting": "[7]", "result": 128, "unit": "µg/mL"}, {"measurement": "MIC", "setting": "Pseudomonas aeruginosa [5]", "result": "> 256", "unit": "µg/mL"}, {"measurement": "MIC", "setting": "Staphylococcus aureus [8]", "result": 8, "unit": "µg/mL"}, {"measurement": "viability at 24 h, 0.256 mg/ml", "setting": "[9]", "result": "> 75", "unit": "%"}, {"measurement": "MIC", "setting": "Staphylococcus aureus [10]", "result": 16, "unit": "µg/mL"}]}
{"smiles": "CCC[C@@H]1C[C@@H](C(=O)N[C@@H]([C@H]2O[C@H](SC)[C@H](OP(=O)(O)O)[C@@H](O)[C@H]2O)[C@H](C)Cl)N(C)C1", "note": "[CLINDAMYCIN PHOSPHATE]", "values": [{"measurement": "MIC", "setting": "Bacteroides fragilis [11]", "result": 0.5, "unit": "µg/mL"}, {"measurement": "MIC", "setting": "Bacteroides fragilis [12]", "result": 0.03, "unit": "µg/mL"}]}
{"smiles": "Cc1cc(O)c2c(c1)C(=O)c1cc(O)c(I)c(O)c1C2=O", "values": [{"measurement": "MIC", "setting": "Bacillus cereus", "result": 16, "unit": "µg/mL"}, {"measurement": "MIC", "setting": "[6]", "result": 16, "unit": "µg/mL"}, {"measurement": "MIC", "setting": "Escherichia coli", "result": "> 256", "unit": "µg/mL"}, {"measurement": "MIC", "setting": "Pseudomonas aeruginosa [5]", "result": "> 256", "unit": "µg/mL"}, {"measurement": "MIC", "setting": "Staphylococcus aureus [8]", "result": 16, "unit": "µg/mL"}, {"measurement": "viability at 24 h, 0.256 mg/ml", "setting": "[9]", "result": "> 75", "unit": "%"}, {"measurement": "MIC", "setting": "Staphylococcus aureus [10]", "result": 32, "unit": "µg/mL"}]}
{"smiles": "Cc1cc(O)c2c(c1)C(=O)c1c(Cl)c(O)c(I)c(O)c1C2=O", "values": [{"measurement": "MIC", "setting": "Bacillus cereus", "result": 32, "unit": "µg/mL"}, {"measurement": "MIC", "setting": "[6]", "result": 32, "unit": "µg/mL"}, {"measurement": "MIC", "setting": "Escherichia coli", "result": "> 256", "unit": "µg/mL"}, {"measurement": "MIC", "setting": "Pseudomonas aeruginosa [5]", "result": "> 256", "unit": "µg/mL"}, {"measurement": "MIC", "setting": "Staphylococcus aureus [8]", "result": 32, "unit": "µg/mL"}, {"measurement": "viability at 24 h, 0.256 mg/ml", "setting": "[9]", "result": "> 75", "unit": "%"}, {"measurement": "MIC", "setting": "Staphylococcus aureus [10]", "result": 64, "unit": "µg/mL"}]}
{"smiles": "Cc1cc2c(c(O)c1I)C(=O)c1c(O)c(I)c(O)c(I)c1C2=O", "values": [{"measurement": "MIC", "setting": "Bacillus cereus", "result": 8, "unit": "µg/mL"}, {"measurement": "MIC", "setting": "[6]", "result": 8, "unit": "µg/mL"}, {"measurement": "MIC", "setting": "Escherichia coli", "result": "> 256", "unit": "µg/mL"}, {"measurement": "IC90 at 24 h", "setting": "[7]", "result": 128, "unit": "µg/mL"}, {"measurement": "MIC", "setting": "Pseudomonas aeruginosa [5]", "result": "> 256", "unit": "µg/mL"}, {"measurement": "MIC", "setting": "Staphylococcus aureus [8]", "result": 8, "unit": "µg/mL"}, {"measurement": "viability at 24 h, 0.256 mg/ml", "setting": "[9]", "result": "> 75", "unit": "%"}, {"measurement": "MIC", "setting": "Staphylococcus aureus [10]", "result": 16, "unit": "µg/mL"}]}
{"smiles": "CN[C@H](CC(C)C)C(=O)N[C@H]1C(=O)N[C@@H](CC(N)=O)C(=O)N[C@H]2C(=O)N[C@H]3C(=O)N[C@H](C(=O)N[C@H](C(=O)O)c4cc(O)cc(O)c4-c4cc3ccc4O)[C@H](O)c3ccc(c(Cl)c3)Oc3cc2cc(c3O[C@@H]2O[C@H](CO)[C@@H](O)[C@H](O)[C@H]2O[C@H]2C[C@](C)(N)[C@H](O)[C@H](C)O2)Oc2ccc(cc2Cl)[C@H]1O.Cl", "note": "[VANCOMYCIN HYDROCHLORIDE]", "values": [{"measurement": "MIC", "setting": "Bacillus cereus", "result": 2, "unit": "µg/mL"}, {"measurement": "MIC", "setting": "[6]", "result": 2, "unit": "µg/mL"}]}
{"smiles": "CO[C@@]1(NC(=O)Cc2cccs2)C(=O)N2C(C(=O)[O-])=C(COC(N)=O)CS[C@@H]21.[Na+]", "note": "[CEFOXITIN SODIUM]", "values": [{"measurement": "MIC", "setting": "[13]", "result": 128, "unit": "µg/mL"}, {"measurement": "MIC", "setting": "[14]", "result": 1, "unit": "µg/mL"}, {"measurement": "MIC", "setting": "Staphylococcus aureus [15]", "result": 128, "unit": "µg/mL"}, {"measurement": "MIC", "setting": "Staphylococcus aureus [16]", "result": 0.5, "unit": "µg/mL"}, {"measurement": "MIC", "setting": "Staphylococcus aureus [10]", "result": 2, "unit": "µg/mL"}]}
{"smiles": "Cc1c(Cl)c(O)c2c(c1Cl)C(=O)c1c(Cl)c(O)cc(O)c1C2=O", "values": [{"measurement": "MIC", "setting": "Bacillus cereus", "result": 8, "unit": "µg/mL"}, {"measurement": "MIC", "setting": "[6]", "result": 8, "unit": "µg/mL"}, {"measurement": "MIC", "setting": "Escherichia coli", "result": "> 256", "unit": "µg/mL"}, {"measurement": "IC90 at 24 h", "setting": "[7]", "result": 256, "unit": "µg/mL"}, {"measurement": "MIC", "setting": "Pseudomonas aeruginosa [5]", "result": "> 256", "unit": "µg/mL"}, {"measurement": "MIC", "setting": "Staphylococcus aureus [8]", "result": 8, "unit": "µg/mL"}, {"measurement": "viability at 24 h, 0.256 mg/ml", "setting": "[9]", "result": "> 75", "unit": "%"}, {"measurement": "MIC", "setting": "Staphylococcus aureus [10]", "result": 16, "unit": "µg/mL"}]}
